High-throughput results as filed in PubChem BioAssay.
NR2E3 ag-1 – inhibitors of NR2E3-RetCOR corepressor binding, primary screen, NR2E3 agonist project, biochemical, TR-FRET, GST-NR2E3, biotin-RetCOR; Photoreceptor-specific nuclear receptor (Homo sapiens), Q9Y5X4; 320,000 compounds, 0.12% hits; inhibition of corepressor binding, % at 4.78 µM; 1536-well;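 active means percent inhibition above the cutoff of mean plus 3 SD of all tested compounds, set per screening campaign, cut at about 20% in these data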
Target sequence (Q9Y5X4 whole entry, looked up): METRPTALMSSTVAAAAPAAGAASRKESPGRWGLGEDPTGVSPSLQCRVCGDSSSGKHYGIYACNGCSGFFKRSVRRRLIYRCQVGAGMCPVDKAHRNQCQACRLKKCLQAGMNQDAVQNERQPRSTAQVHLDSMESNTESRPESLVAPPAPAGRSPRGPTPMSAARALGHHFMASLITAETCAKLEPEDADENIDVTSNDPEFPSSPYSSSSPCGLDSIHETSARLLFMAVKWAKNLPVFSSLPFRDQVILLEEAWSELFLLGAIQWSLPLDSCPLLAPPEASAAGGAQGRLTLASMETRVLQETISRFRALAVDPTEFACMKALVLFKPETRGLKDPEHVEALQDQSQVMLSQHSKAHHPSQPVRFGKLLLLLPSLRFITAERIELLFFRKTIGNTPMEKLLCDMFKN
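Test system: GST-NR2E3 and biotin-RetCOR proteins | Quantity: 1.35 nM GST-tagged NR2E3 final | Medium: Tris pH 7.5 | Also added: 7 nM biotin-RetCOR | Dosing: Compound at 4.8 µM, single dose | Timing: 5 h at 4 °C | Detection: Time-resolved FRET | Read-out basis: Percent inhibition | Benchmarks: Biotin wells as high control, 0.6% DMSO wells as low control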
FGF22 binding – binders of human FGF22 protein, primary screen, FGF22 synaptogenesis inhibitor project, biophysical, thermal shift, single point; Fibroblast growth factor 22 (Homo sapiens), Q9HCT0; recombinant FGF22 thermal shift, SYPRO orange fluorescence; percent of sucrose octasulfate shift, DMSO zero; 340,000 compounds, 1.5% hits; activity (Tm shift, normalised), % at 9.99 µM;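 active means mean Tm shift, scaled 0 neutral to 100 positive control, at about 1.3% or above, every replicate too, limit read from the data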
Target sequence (Q9HCT0 whole entry, looked up): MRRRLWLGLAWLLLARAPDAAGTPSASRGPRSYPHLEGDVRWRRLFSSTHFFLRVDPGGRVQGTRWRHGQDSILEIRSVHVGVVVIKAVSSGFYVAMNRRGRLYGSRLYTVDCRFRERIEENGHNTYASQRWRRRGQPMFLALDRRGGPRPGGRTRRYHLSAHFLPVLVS
Jurkat NFkB inh – inhibitors of induced NF-kB luciferase reporter, primary screen, TCR NF-kB activation inhibitor project, cell-based, luminescence, uHTS; inhibition, % at 4 µM; Jurkat, PMA/ionomycin-induced NF-kB luciferase reporter; 330,000 compounds, 0.53% hits; in the data active means inhibition above about 50%
NR2E3 ag-2 – NR2E3 agonists in two-hybrid cells, primary screen, cell-based, luminescence, CHO-S, Gal4-NCOR/VP16-NR2E3 | inhibition of corepressor binding, % at 3.98 µM | luciferase | 360,000 compounds, 0.35% hits;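 active means inhibition above the mean of all tested compounds plus 3 SD, cut at about 70% in these data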;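 further: higher means lower luciferase signal from less NR2E3 corepressor binding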
697 NFkB inh – inhibitors of PMA/ionomycin-induced NF-kB reporter, 697 cells, primary screen, B-cell NF-kB inhibitor project, cell-based, luminescence, uHTS. inhibition, % at 4 µM. 330,000 compounds, 0.33% hits. AID 435022, 2010. 697 B-cell NF-kB luciferase reporter, 16 h; in the data active means inhibition above about 35%
miR-122 sensor – miR-122 Renilla sensor signal increase in Huh7, primary screen, miR-122 inhibitor project, cell-based, single point, plate reader | Huh7 miR-122 Renilla luciferase sensor, 48 h; neutral wells = 0, positive control = 100 | activation (reporter increase), % at 12.5 µM | 340,000 compounds, 0.3% hits | AID 602342, 2012;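 active means mean replicate activation score at least 90 and every replicate individually at or above 90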;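 further: higher luciferase means less miR-122 activity so hits act as miR-122 inhibitors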
Each line names hits and unclear results; the compound was inactive in the other large screens; [ ] = dose if it differs, or a comment. Most compounds without a hit are left out; they make up all but 2.2% or so of the library.

O=S(=O)(NCC1CCCO1)c1ccc(Cl)c(C(F)(F)F)c1 (configuration not stated)	miR-122 sensor 155 (no result: FGF22 binding)
CCN(CC)S(=O)(=O)c1ccc(C(=O)NNC(=O)c2cccs2)cc1	none (no result: FGF22 binding)
CNC(=O)C[C@@H]1CC[C@H]2[C@H](COc3ccc(NC(=O)Nc4cccc(Cl)c4)cc3C(=O)N2C)O1	none (no result: NR2E3 ag-1, Jurkat NFkB inh, NR2E3 ag-2, 697 NFkB inh)
O=S(=O)(Nc1ccc(Cl)cc1)c1cccc2cccnc12	miR-122 sensor 99
O=C(CNC(=O)c1ccccc1F)NCCOc1ccccc1Cl	FGF22 binding 43
Cc1noc(C)c1NC(=O)Nc1ccc2c(c1)CC(=O)N([C@@H](C)CO)C[C@H](C)[C@H](CN(C)C(=O)NC(C)C)O2	none (no result: NR2E3 ag-1, Jurkat NFkB inh, NR2E3 ag-2, 697 NFkB inh)
Nc1nnc(CCS(=O)(=O)c2cc(Cl)ccc2Cl)s1	none (no result: FGF22 binding)
CC(=O)/C(N=Nc1cc(C)ccc1O)=C(\C)O	none (no result: miR-122 sensor)
NS(=O)(=O)c1cccc(NC(=O)CSc2n[nH]c(-c3ccccc3Br)n2)c1	FGF22 binding 1.9 (no result: NR2E3 ag-1, Jurkat NFkB inh, 697 NFkB inh)
COc1cc(CN(CC(C)C)S(=O)(=O)c2ccccc2Br)cc(OC)c1	FGF22 binding 43 (no result: NR2E3 ag-1, Jurkat NFkB inh, miR-122 sensor)
CCc1ccc(-c2cc(C)no2)cc1S(=O)(=O)NCc1ccc(OC)c(OC)c1	none
COc1cc(C(=O)NCc2ccncc2)cc(OC)c1OC	FGF22 binding 43
COCC(=O)Nc1ccc2c(c1)C(=O)N(C)C[C@H](OC)[C@H](C)CN(CC1CC1)[C@H](C)CO2	none (no result: NR2E3 ag-1, Jurkat NFkB inh, NR2E3 ag-2, 697 NFkB inh, miR-122 sensor)
COc1ccc2c3c([nH]c2c1)[C@H](CO)N(C(=O)C1CCCCC1)CC31CCN(C(=O)NC(C)C)CC1	none (no result: NR2E3 ag-1, Jurkat NFkB inh, NR2E3 ag-2, 697 NFkB inh, miR-122 sensor)
CC=Cc1ccc2n(c1=O)C[C@H]1[C@H](CO)[C@@H](C(=O)N[C@H](C)c3ccccc3)[C@@H]2N1Cc1ccncc1 (mixture of isomers)	none (no result: NR2E3 ag-1, Jurkat NFkB inh, NR2E3 ag-2, 697 NFkB inh)
Cc1nn(CC2CC2)c(=O)n1-c1ccc(Oc2ccccc2)cc1	FGF22 binding 43 (no result: miR-122 sensor)
O=C(COC(=O)c1cccnc1Cl)Nc1ccccc1OC(F)F	none
C[C@@H]1CN([C@@H](C)CO)C(=O)c2cc(NC(=O)Nc3ccccc3)ccc2O[C@@H]1CN(C)S(=O)(=O)c1ccc(Cl)cc1	none (no result: NR2E3 ag-1, Jurkat NFkB inh, NR2E3 ag-2, 697 NFkB inh)
O=S(=O)(Nc1nc2ccccc2nc1OCC(F)(F)F)c1cccs1	FGF22 binding 45
Cc1noc(C)c1NC(=O)N(C)C[C@H]1Oc2ccc(NC(=O)CCC(F)(F)F)cc2CC(=O)N([C@H](C)CO)C[C@H]1C	none (no result: NR2E3 ag-1, Jurkat NFkB inh, NR2E3 ag-2, 697 NFkB inh)
O=C(O)/C=C/C(=O)NCCCc1ccccc1	none (no result: miR-122 sensor)
Nc1ccc(Cc2ccc([N+](=O)[O-])cc2)cc1	FGF22 binding 43 (no result: NR2E3 ag-1, Jurkat NFkB inh, 697 NFkB inh, miR-122 sensor)
O=C(O)C1C2C=CC(O2)C1C(=O)Nc1ccc2c(c1)OCCO2 (configuration not stated)	none (no result: FGF22 binding, NR2E3 ag-2, miR-122 sensor)
CCCNC(=O)N1[C@H](CO)[C@@H](c2ccccc2-c2ccc(F)cc2)[C@@H]1C#N	none (no result: NR2E3 ag-1, Jurkat NFkB inh, NR2E3 ag-2, 697 NFkB inh, miR-122 sensor)
CCOC(=O)CC1C(=O)NCCN1Cc1cccs1 (configuration not stated)	FGF22 binding 43
O=C(C[C@H]1CC[C@H]2NC[C@H](O)COC[C@@H]2O1)NCCc1ccncc1	none (no result: NR2E3 ag-1, Jurkat NFkB inh, NR2E3 ag-2, 697 NFkB inh)
CCCSc1ccc(C(=O)Nc2ccc(F)cc2F)cn1	none
Cc1nn(Cc2ccc(F)cc2)c2sc(C(=O)Nc3nccs3)cc12	FGF22 binding 44 (no result: miR-122 sensor)
CC(C)=CCN1CCN(Cc2ccc3nsnc3c2)CC1CCO (configuration not stated)	FGF22 binding 43 (no result: miR-122 sensor)
COc1ccc(C(=O)N2CCCC(CCC(=O)NCc3ccc(F)c(F)c3)C2)cc1F (configuration not stated)	none (no result: miR-122 sensor)
O=C(O)c1ccccc1C(=O)N1CCN(c2cccc(Cl)c2)CC1	none (no result: FGF22 binding)
O=C(CN1C(=O)CC(c2ccccc2)Sc2ccccc21)NCC1CCCO1 (configuration not stated)	FGF22 binding 43
O=C(NNC(=O)c1cccs1)c1ccccc1	none (no result: miR-122 sensor)
COc1ccc(C(=O)Nc2ccc(NC(=O)c3cccs3)cc2)cc1Cl	FGF22 binding 43
O=C(COC(=O)c1ccccn1)Nc1ccccc1OC(F)F	FGF22 binding 43 (no result: miR-122 sensor)
CCOC(=O)C1=C(CS(=O)(=O)c2ccccc2)NC(=O)NC1c1ccccc1 (configuration not stated)	none (no result: FGF22 binding)
CCCNC(=O)/C=C/C(=O)O	FGF22 binding 44 (no result: miR-122 sensor)
CC(C)S(=O)(=O)c1ccc(C(=O)Nc2ccc(F)cc2F)cn1	FGF22 binding 43 (no result: miR-122 sensor)
Cc1cc(C)n(-c2n[nH]c(C)c2[N+](=O)[O-])n1	FGF22 binding 44
O=C(C[C@@H]1CC[C@H]2[C@@H](COC[C@@H](O)CN2CCc2ccccc2)O1)N1CCC(Cc2ccccc2)CC1	none (no result: NR2E3 ag-1, Jurkat NFkB inh, NR2E3 ag-2, 697 NFkB inh)
COc1ccc2c3c(n(C)c2c1)[C@@H](CO)N(C(=O)Nc1ccc(F)cc1)CC31CCN(C(=O)Cc2ccncc2)CC1	none (no result: NR2E3 ag-1, Jurkat NFkB inh, NR2E3 ag-2, 697 NFkB inh, miR-122 sensor)
Cc1cccn2c(=O)c(C=NCCO)c(Nc3ccc(Cl)cc3)nc12	FGF22 binding 44 (no result: NR2E3 ag-2, miR-122 sensor)
Cc1cc(C)nc(SC2=CS(=O)(=O)c3ccccc32)n1	none (no result: FGF22 binding)
